Measurements: PMC8921320 (The Journal of Biological Chemistry, 2022)
“And” between values parts separate entries of the source, which are not always exact repeats. Equal entries are not always repeated. Where two headings read alike, the source gives them in different places. Square brackets hold non-standard residues; d marks the D form. Peptide text beside a SMILES is read from it. Orn(N5-OH,N5-Ac) = CC(=O)N(O)CCC[C@H](N)C(=O)O

Experiments:
[1] = molecular target: T1, EcoIutA (Escherichia coli, UniProt B7LI14, T574C); experiment: Fluorescence quenching binding, EcoIutA-FM sensor
T1 sequence (B7LI14 26-733 T574C): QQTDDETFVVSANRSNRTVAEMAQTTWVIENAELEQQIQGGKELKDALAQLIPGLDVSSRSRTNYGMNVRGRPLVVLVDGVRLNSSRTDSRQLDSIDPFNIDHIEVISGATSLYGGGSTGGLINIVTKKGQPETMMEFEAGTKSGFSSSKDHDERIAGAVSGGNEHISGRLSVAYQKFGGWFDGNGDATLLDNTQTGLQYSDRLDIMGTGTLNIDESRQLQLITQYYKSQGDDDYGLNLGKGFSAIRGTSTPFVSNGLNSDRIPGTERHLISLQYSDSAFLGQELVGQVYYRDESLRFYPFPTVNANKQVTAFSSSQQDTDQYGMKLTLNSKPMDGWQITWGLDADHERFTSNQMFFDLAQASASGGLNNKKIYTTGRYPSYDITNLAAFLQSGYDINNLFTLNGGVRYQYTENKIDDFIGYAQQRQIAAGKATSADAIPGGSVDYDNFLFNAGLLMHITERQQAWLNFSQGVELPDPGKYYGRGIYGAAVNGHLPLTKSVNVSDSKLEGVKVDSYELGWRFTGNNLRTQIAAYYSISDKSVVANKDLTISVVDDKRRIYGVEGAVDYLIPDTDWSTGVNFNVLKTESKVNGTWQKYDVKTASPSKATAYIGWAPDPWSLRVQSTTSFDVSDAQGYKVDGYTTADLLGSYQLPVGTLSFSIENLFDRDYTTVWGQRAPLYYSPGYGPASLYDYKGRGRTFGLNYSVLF

[2] = molecular target: human siderocalin (HsaSCN) (Homo sapiens, UniProt P80188, Q148C); experiment: Fluorescence quenching binding, purified HsaSCN-FM sensor; details: HsaSCN-FM (Q128C), purified protein
[3] = molecular target: T2, PaeFpvA (Pseudomonas aeruginosa, UniProt P48632, T660C); experiment: Fluorescence quenching binding, PaeFpvA-FM sensor
T2 sequence (P48632 44-815 T660C): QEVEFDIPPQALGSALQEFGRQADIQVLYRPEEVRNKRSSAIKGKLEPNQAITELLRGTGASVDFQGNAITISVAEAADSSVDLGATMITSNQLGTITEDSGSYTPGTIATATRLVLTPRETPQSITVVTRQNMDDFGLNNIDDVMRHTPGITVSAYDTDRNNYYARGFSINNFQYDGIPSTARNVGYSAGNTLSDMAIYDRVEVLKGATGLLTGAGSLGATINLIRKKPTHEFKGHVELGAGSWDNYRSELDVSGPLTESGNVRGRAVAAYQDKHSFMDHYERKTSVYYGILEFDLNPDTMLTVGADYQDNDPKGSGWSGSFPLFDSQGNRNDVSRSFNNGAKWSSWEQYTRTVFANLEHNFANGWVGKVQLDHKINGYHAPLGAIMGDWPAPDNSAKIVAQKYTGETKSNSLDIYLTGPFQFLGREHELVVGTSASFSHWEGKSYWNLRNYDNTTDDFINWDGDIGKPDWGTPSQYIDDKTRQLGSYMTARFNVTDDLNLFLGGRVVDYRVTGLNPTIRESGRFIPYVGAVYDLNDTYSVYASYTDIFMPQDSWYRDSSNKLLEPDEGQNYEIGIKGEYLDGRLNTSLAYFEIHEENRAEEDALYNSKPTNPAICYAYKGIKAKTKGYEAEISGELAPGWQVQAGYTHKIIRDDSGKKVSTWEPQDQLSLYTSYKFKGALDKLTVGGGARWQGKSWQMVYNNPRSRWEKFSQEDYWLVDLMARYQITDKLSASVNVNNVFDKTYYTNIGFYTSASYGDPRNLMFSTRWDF
How it was run: (§1)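 Cys-mutant receptor made in E. coli hosts (entA, tonB+ or ΔtonB) grown in iron-deficient MOPS at 37 °C to late exponential phase. Cells washed in 50 mM NaHPO₄ pH 6.7, labeled in situ with 5 μM fluorescein maleimide for 15 min at 37 °C, quenched with 100 μM β-mercaptoethanol, then resuspended in PBS + 0.2% glucose. Binding used 2.5 × 10⁷ cells in 2 ml, stirred at 37 °C. Iron complex added stepwise; 520 nm emission quenching read in triplicate; 1-F/F₀ vs [ligand] fitted to single-site model for KD.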

[4] = molecular target: T3, EcoFepB (Escherichia coli, UniProt P0AEL6, T297C); experiment: Fluorescence quenching binding, purified EcoFepB-FM sensor
T3 sequence (P0AEL6 27-318 T297C): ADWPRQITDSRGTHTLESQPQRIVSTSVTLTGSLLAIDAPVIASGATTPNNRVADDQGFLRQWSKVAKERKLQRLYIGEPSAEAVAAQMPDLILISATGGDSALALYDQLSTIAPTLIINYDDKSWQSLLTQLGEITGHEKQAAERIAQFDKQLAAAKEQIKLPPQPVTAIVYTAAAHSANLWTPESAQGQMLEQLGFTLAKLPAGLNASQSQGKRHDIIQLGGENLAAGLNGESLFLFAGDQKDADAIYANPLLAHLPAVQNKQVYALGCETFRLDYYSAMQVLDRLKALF
How it was run: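 His-tagged T297C FepB expressed from pET28 in E. coli and purified by metal affinity chromatography. Labeled with 5 μM fluorescein maleimide at pH 6.77 for 15 min, then repurified by gel filtration. Apo or ferric siderophores added at increasing concentrations, with three quenching determinations per concentration. Mean values fitted to a single-site binding model to give KD.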

[5] = tested on: EcoFiu; experiment: Fluorescence quenching binding, EcoFiu-FM sensor; parameters: species or system Escherichia coli
How it was run: as §1

[6] = molecular target: KpnFyuA (Klebsiella pneumoniae, UniProt A4GZD6, S653C); experiment: Fluorescence quenching binding, KpnFyuA-FM sensor; details: 50% quenching
[7] = tested on: EcoCir; experiment: Fluorescence quenching binding, EcoCir-FM sensor; parameters: species or system Escherichia coli
How it was run: as §1

[8] = molecular target: T4, EcoFepA (Escherichia coli, UniProt P05825, A720C); details: cited from earlier work
T4 sequence (P05825 23-746 A720C): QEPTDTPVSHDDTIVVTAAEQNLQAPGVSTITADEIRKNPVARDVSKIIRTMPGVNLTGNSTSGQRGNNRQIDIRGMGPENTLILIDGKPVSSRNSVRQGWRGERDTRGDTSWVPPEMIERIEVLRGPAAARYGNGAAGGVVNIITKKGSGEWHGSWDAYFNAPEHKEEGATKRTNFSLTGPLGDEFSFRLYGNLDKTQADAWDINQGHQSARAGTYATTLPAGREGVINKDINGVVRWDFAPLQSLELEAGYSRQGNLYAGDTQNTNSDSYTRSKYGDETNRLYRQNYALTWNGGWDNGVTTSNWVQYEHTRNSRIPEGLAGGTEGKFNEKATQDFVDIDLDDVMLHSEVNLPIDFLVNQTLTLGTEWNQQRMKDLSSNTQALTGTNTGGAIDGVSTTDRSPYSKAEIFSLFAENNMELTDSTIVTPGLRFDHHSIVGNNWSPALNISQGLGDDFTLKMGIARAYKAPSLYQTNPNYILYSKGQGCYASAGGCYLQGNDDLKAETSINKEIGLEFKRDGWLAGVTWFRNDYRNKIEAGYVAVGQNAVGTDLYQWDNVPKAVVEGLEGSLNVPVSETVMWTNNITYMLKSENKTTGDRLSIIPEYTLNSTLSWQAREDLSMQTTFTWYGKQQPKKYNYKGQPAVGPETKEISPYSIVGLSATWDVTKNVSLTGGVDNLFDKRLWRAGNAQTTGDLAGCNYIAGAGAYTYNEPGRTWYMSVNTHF

[9] = molecular target: T5, KpnIroN (Klebsiella pneumoniae, UniProt A0ACD7U953, T234C); details: cited from earlier work
T5 sequence (A0ACD7U953 25-724 T234C): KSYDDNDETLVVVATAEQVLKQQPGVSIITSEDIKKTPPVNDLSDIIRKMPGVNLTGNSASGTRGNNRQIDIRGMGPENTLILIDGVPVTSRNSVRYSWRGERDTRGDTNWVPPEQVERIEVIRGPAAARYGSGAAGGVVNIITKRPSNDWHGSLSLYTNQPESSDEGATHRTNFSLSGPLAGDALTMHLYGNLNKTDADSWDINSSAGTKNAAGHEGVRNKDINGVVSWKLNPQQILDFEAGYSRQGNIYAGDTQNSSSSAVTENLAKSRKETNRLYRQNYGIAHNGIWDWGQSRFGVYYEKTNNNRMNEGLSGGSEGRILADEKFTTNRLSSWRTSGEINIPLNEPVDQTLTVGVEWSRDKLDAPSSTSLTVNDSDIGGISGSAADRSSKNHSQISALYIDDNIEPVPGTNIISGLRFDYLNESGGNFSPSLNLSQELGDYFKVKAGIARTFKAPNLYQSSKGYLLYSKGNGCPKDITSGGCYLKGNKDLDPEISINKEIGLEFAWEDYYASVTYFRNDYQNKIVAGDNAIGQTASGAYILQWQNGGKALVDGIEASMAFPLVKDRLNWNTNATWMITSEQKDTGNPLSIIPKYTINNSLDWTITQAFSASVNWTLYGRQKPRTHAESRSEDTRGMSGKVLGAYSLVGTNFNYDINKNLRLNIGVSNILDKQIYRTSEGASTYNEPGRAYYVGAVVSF

[10] = molecular target: T4, EcoFepA; experiment: Fluorescence quenching binding, EcoFepA-FM sensor
[11] = molecular target: AbaFepA; type: binding, Acinetobacter baumannii
[12] = tested on: Iron-deficient Gram-negative bacteria, with maximally expressed chromosomal FepA; details: cited from earlier work
[13] = molecular target: T5, KpnIroN; experiment: Fluorescence quenching binding, KpnIroN-FM sensor
How it was run: as §1

[14] = tested on: AbaPirA; experiment: Fluorescence quenching binding, AbaPirA-FM sensor; parameters: species or system Acinetobacter baumannii
How it was run: as §1

[15] = tested on: AbaPiuA; experiment: Fluorescence quenching binding, AbaPiuA-FM sensor; parameters: species or system Acinetobacter baumannii
How it was run: as §1

Chain of human siderocalin (HsaSCN) (P80188 21-198 Q148C): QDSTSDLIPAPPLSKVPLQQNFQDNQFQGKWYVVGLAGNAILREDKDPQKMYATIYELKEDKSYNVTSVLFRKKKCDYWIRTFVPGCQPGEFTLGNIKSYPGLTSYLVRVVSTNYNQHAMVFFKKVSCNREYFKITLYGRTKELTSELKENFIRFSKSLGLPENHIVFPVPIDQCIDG

## CC(=O)N([O-])CCC[C@@H]1NC(=O)CNC(=O)CNC(=O)CNC(=O)[C@H](CCCN([O-])C(C)=O)NC(=O)[C@H](CCCN([O-])C(C)=O)NC1=O.[Fe+3] [Fc, ferrichrome] (cyclo(GGG[Orn(N5-OH,N5-Ac)][Orn(N5-OH,N5-Ac)][Orn(N5-OH,N5-Ac)]))
[1]
  binding (in words): did not measurably bind
[2]
  Kd: 0.11 µM

## O=C(O)c1cccc(O)c1O.[Fe+3] [FeDHB]
[3]
  binding (in words): weakly bound
[4]
  binding (in words): bound
[2]
  Kd: 0.33 µM
[5]
  binding (in words): did not bind

## CC(C)(C1=N[C@@](C)(C(=O)O)CS1)[C@H](O)[C@@H]1CS[C@H]([C@H]2CSC(c3ccccc3O)=N2)N1.[Fe+3] [FeYbt]
[6]
  Kd: 0.001 µM
[2]
  Kd: 11 µM

## CC(=O)N(O)CCCC[C@H](NC(=O)CC(O)(CC(=O)N[C@@H](CCCCN(O)C(C)=O)C(=O)O)C(=O)O)C(=O)O.[Fe+3] [FeAbn, ferric aerobactin]
[1]; EcoIutA-FM sensor, fluorescence quenching
  Kd: 0.006 µM

## O=C(N[C@H]1COC(=O)[C@@H](NC(=O)c2cccc(O)c2O)COC(=O)[C@@H](NC(=O)c2cccc(O)c2O)COC1=O)c1cccc(O)c1O.[Fe+3] [FeEnt, ferric enterobactin]
[3]
  binding (in words): weakly bound
[7]
  binding (in words): bound
[4]; EcoFepB-FM (T297C), purified protein
  Kd: 43 µM
[4]; FeEnt, EcoFepB-FM vs EcoFepA
  fold less affinity than EcoFepA: about 100 fold
[8]; ref 53, 68, 69, 70
  Kd: 0.0001 to 0.0004 µM
[8]; ref 53
  Kd: 0.0004 µM
[9]
  Kd: 0.0004 µM
[10]; EcoFepA-FM
  fold higher affinity for FeEnt than for FeGEnt: ~300 fold
[11]; AbaFepA-FM sensor, fluorescence quenching
  Kd: ~0.025 µM and 0.017 µM
[2]
  Kd: 0.01 to 0.012 µM
[5]
  binding (in words): bound
[12]
  transport rate: ~50 pmol/10^9 cells/min

## O=C(N[C@H]1COC(=O)[C@@H](NC(=O)c2cccc(O)c2O)COC(=O)[C@@H](NC(=O)c2cccc(O)c2O)COC1=O)c1cccc(O)c1O [Ent, enterobactin]
[4]
  binding (in words): bound
[10]
  Kd: 0.027 µM

## CC(C)(O/N=C(\C(=O)N[C@@H]1C(=O)N2C(C(=O)[O-])=C(C[N+]3(CCNC(=O)c4ccc(O)c(O)c4Cl)CCCC3)CS[C@H]12)c1csc(N)n1)C(=O)O [FDC, cefidericol]
[13]
  binding (in words): bound
[7]
  binding (in words): bound
[14]
  binding (in words): bound
[15]
  binding (in words): bound
[11]
  binding (in words): bound
[5]
  binding (in words): bound
